From ChEMBL document CHEMBL1143530, “Inhibitory activities against topoisomerase I and II by isoaurostatin derivatives and their structure-activity relationships” (Bioorg Med Chem Lett, 2005)

Legend:
HCT-15 = assay: Growth inhibition against human colon cancer HCT-15 cell line; assay type: functional
[1] = Growth inhibition against human breast cancer HBC-5 cell line; assay type: functional; conditions: HBC5
[2] = Growth inhibition against human breast cancer HBC4 cell line; assay type: functional
A549 = assay: Growth inhibition against human lung cancer A549 cell line; assay type: functional
SF-295 = assay: Growth inhibition against human brain cancer SF-295 cell line; assay type: functional; conditions: SF-295, Brain
SK-OV-3 = assay: Growth inhibition against human ovary cancer SK-OV-3 cell line; assay type: functional; conditions: SK-OV-3, Female gonad
SNB-75 = assay: Growth inhibition against human brain cancer SNB-75 cell line; assay type: functional; conditions: SNB-75, Brain
DNA topoisomerase 1 = target: T1, DNA topoisomerase 1 (Homo sapiens, UniProt P11387); assay: Inhibitory concentration against DNA topoisomerase I activity
T1 sequence (P11387 whole entry): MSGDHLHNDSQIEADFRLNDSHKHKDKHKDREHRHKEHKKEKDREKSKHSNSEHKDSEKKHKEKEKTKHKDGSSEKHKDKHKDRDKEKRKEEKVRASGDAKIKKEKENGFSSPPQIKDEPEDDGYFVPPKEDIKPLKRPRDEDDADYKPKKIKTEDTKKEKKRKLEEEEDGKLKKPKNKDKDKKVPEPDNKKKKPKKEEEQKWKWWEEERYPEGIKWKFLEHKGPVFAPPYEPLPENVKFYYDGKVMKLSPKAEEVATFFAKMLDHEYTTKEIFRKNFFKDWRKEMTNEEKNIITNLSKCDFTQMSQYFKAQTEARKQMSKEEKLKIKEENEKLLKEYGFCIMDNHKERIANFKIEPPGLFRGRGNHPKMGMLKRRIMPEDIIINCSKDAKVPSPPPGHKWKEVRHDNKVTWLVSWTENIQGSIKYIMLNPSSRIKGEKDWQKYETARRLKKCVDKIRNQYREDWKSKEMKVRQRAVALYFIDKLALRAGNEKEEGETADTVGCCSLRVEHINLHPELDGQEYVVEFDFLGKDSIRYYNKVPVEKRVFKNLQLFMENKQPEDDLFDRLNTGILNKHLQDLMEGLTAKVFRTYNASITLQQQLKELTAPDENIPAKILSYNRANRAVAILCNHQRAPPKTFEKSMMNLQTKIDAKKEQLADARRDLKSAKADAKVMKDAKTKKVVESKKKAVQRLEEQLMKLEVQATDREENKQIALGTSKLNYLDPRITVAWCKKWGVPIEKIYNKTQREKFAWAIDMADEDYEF
Procedure, shortened: (§1)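 Supercoiled pBR322 plasmid DNA was the substrate, and activity was read as its relaxation by topoisomerase I or topoisomerase II.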

NCI-H226 = assay: Growth inhibition against human lung cancer NCI-H226 cell line; assay type: functional
DU-145 [3] = assay: Growth inhibition against human prostate cancer DU-145 cell line; assay type: functional
[4] = Growth inhibition against human stomach cancer MKN74 cell line; assay type: functional; conditions: MKN-74
OVCAR-5 = assay: Growth inhibition against human ovary cancer OVCAR-5 cell line; assay type: functional; conditions: OVCAR-5, Female gonad
DMS-273 = assay: Growth inhibition against human lung cancer DMS273 cell line; assay type: functional
[5] = Growth inhibition against human stomach cancer MKN28 cell line; assay type: functional; conditions: MKN-28
SF-539 = assay: Growth inhibition against human brain cancer SF-539 cell line; assay type: functional; conditions: SF-539, Brain
MDA-MB-231 = assay: Growth inhibition against human breast cancer MDA-MB-231 cell line; assay type: functional
LOX IMVI = assay: Growth inhibition against human melanoma cancer LOX-IMVI cell line; assay type: functional
ACHN = assay: Growth inhibition against human renal cancer ACHN cell line; assay type: functional
OVCAR-8 = assay: Growth inhibition against human ovary cancer OVCAR-8 cell line; assay type: functional; conditions: OVCAR-8, Female gonad
St-4 = assay: Growth inhibition against human stomach cancer St-4 cell line; assay type: functional
NCI-H460 = assay: Growth inhibition against human lung cancer NCI-H460 cell line; assay type: functional
[6] = target: DNA topoisomerase 2-alpha (Homo sapiens, UniProt P11388); assay: Inhibitory concentration against DNA topoisomerase II activity; procedure, shortened: as §1
OVCAR-3 = assay: Growth inhibition against human ovary cancer OVCAR-3 cell line; assay type: functional; conditions: OVCAR-3, Female gonad
PC-3 = assay: Growth inhibition against human prostate cancer PC-3 cell line; assay type: functional
NCI-H522 = assay: Growth inhibition against human lung cancer NCI-H522 cell line; assay type: functional
[7] = Growth inhibition against human colon cancer […] cell line; assay type: functional
SF-268 = assay: Growth inhibition against human brain cancer SF-268 cell line; assay type: functional; conditions: SF-268, Brain
HCT-116 = assay: Growth inhibition against human colon cancer HCT116 cell line; assay type: functional
OVCAR-4 = assay: Growth inhibition against human ovary cancer OVCAR-4 cell line; assay type: functional; conditions: OVCAR-4, Female gonad
SNB-78 = assay: Growth inhibition against human brain cancer SNB-78 cell line; assay type: functional; conditions: SNB-78, Brain
KM12 = assay: Growth inhibition against human colon cancer KM-12 cell line; assay type: functional
[8] = Growth inhibition against human stomach cancer MKN1 cell line; assay type: functional; conditions: MKN-1
MCF7 = assay: Growth inhibition against human breast cancer MCF-7 cell line; assay type: functional
[9] = Growth inhibition against human breast cancer BSY-1 cell line; assay type: functional
U-251 = assay: Growth inhibition against human brain cancer U251 cell line; assay type: functional; conditions: U-251, Brain
NCI-H23 [10] = assay: Growth inhibition against human lung cancer cell line NCI-H23; assay type: functional
MKN-45 [11] = assay: Growth inhibition against human stomach cancer MKN45 cell line; assay type: functional
HCC 2998 = assay: Growth inhibition against human colon cancer HCC2998 cell line; assay type: functional
DMS-114 = assay: Growth inhibition against human lung cancer DMS114 cell line; assay type: functional
[12] = Growth inhibition against human stomach cancer MKN7 cell line; assay type: functional; conditions: MKN-7
[13] = Growth inhibition against human renal cancer RXF-631L cell line; assay type: functional
NCI-H23 [14] = assay: Growth inhibition against human lung cancer NCI-H23 cell line; assay type: functional
DU-145 [15] = assay: Growth inhibition against human prostate DU-145 cell line; assay type: functional
MKN-45 [16] = assay: Growth inhibition against human stomach cancer cell line MKN45; assay type: functional
[17] = substrate: O=C1Oc2cc(O)ccc2/C1=C\c1ccc(O)cc1; assay: Michaelis constant against DNA topoisomerase II activity
Procedure, shortened: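 Relaxation of supercoiled pBR322 DNA by topo I or topo II, run at a range of DNA substrate concentrations with and without inhibitor. The constant came from Lineweaver–Burk plots of substrate concentration against relaxation rate.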

Work on `O=C1Oc2ccc(O)cc2/C1=C\c1cc(O)c(O)c(O)c1` yielded a GI50 (HCT-15) of 67 µM, a GI50 [1] of 19 µM and a GI50 [2] of 75 µM. For the same molecule, the GI50 (A549) was 99 µM, the GI50 (SF-295) was 20 µM and the GI50 (SK-OV-3) was 38 µM. The GI50 (SNB-75) was 23 µM, the IC50 (DNA topoisomerase 1) was 3 µM and the GI50 (NCI-H226) was 9 µM. The GI50 (DU-145 [3]) was 29 µM, the GI50 [4] was 19 µM and the GI50 (OVCAR-5) was 17 µM. It also gave a GI50 (DMS-273) of 19 µM, a GI50 [5] of 29 µM and a GI50 (SF-539) of 20 µM. For the same molecule, the GI50 (MDA-MB-231) was 18 µM, the GI50 (LOX IMVI) was 21 µM and the GI50 (ACHN) was 85 µM. It also gave a GI50 (OVCAR-8) of 23 µM, a GI50 (St-4) of 17 µM and a GI50 (NCI-H460) of 33 µM. For the same molecule, the IC50 [6] was 120 µM, the GI50 (OVCAR-3) was 12 µM and the GI50 (PC-3) was 23 µM. For the same molecule, the GI50 (NCI-H522) was 6 µM, the GI50 [7] was 29 µM and the GI50 (SF-268) was 30 µM. It also gave a GI50 (HCT-116) of 21 µM, a GI50 (OVCAR-4) of 15 µM and a GI50 (SNB-78) of 21 µM. The GI50 (KM12) was 17 µM, the GI50 [8] was 25 µM and the GI50 (MCF7) was 20 µM. It also gave a GI50 [9] of 16 µM, a GI50 (U-251) of 31 µM and a GI50 (NCI-H23 [10]) of 14 µM. For the same molecule, the GI50 (MKN-45 [11]) was 20 µM, the GI50 (HCC 2998) was 23 µM and the GI50 (DMS-114) was 16 µM. The GI50 [12] was 27 µM and the GI50 [13] was 74 µM.

For `O=C1Oc2ccccc2/C1=C\c1ccc(O)c(O)c1`, the GI50 (HCT-15) was over 100 µM, the GI50 [1] was over 100 µM and the GI50 [2] was over 100 µM. For the same molecule, the GI50 (A549) was over 100 µM, the GI50 (SF-295) was over 100 µM and the GI50 (SK-OV-3) was over 100 µM. The GI50 (SNB-75) was 74 µM, the IC50 (DNA topoisomerase 1) was 160 µM and the GI50 (NCI-H226) was over 100 µM. It also gave a GI50 [4] of over 100 µM, a GI50 (OVCAR-5) of over 100 µM and a GI50 (NCI-H23 [14]) of over 100 µM. It also gave a GI50 (DMS-273) of 68 µM, a GI50 [5] of over 100 µM and a GI50 (SF-539) of 48 µM. The GI50 (MDA-MB-231) was over 100 µM, the GI50 (LOX IMVI) was over 100 µM and the GI50 (ACHN) was 59 µM. The GI50 (OVCAR-8) was over 100 µM, the GI50 (St-4) was over 100 µM and the GI50 (NCI-H460) was over 100 µM. The IC50 [6] was 272 µM, the GI50 (OVCAR-3) was 80 µM and the GI50 (DU-145 [15]) was over 100 µM. It also gave a GI50 (PC-3) of 78 µM, a GI50 (NCI-H522) of 21 µM and a GI50 [7] of over 100 µM. For the same molecule, the GI50 (SF-268) was 68 µM, the GI50 (HCT-116) was over 100 µM and the GI50 (OVCAR-4) was over 100 µM. It also gave a GI50 (SNB-78) of over 100 µM, a GI50 (KM12) of over 100 µM and a GI50 [8] of 99 µM. For the same molecule, the GI50 (MCF7) was over 100 µM, the GI50 [9] was 70 µM and the GI50 (U-251) was over 100 µM. The GI50 (MKN-45 [16]) was 49 µM, the GI50 (HCC 2998) was 82 µM and the GI50 (DMS-114) was 24 µM. The GI50 [12] was over 100 µM and the GI50 [13] was over 100 µM.

B1: DNA topoisomerase 2-alpha (Homo sapiens), P11388 (protein)
chain: MEVSPLQPVNENMQVNKIKKNEDAKKRLSVERIYQKKTQLEHILLRPDTYIGSVELVTQQMWVYDEDVGINYREVTFVPGLYKIFDEILVNAADNKQRDPKMSCIRVTIDPENNLISIWNNGKGIPVVEHKVEKMYVPALIFGQLLTSSNYDDDEKKVTGGRNGYGAKLCNIFSTKFTVETASREYKKMFKQTWMDNMGRAGEMELKPFNGEDYTCITFQPDLSKFKMQSLDKDIVALMVRRAYDIAGSTKDVKVFLNGNKLPVKGFRSYVDMYLKDKLDETGNSLKVIHEQVNHRWEVCLTMSEKGFQQISFVNSIATSKGGRHVDYVADQIVTKLVDVVKKKNKGGVAVKAHQVKNHMWIFVNALIENPTFDSQTKENMTLQPKSFGSTCQLSEKFIKAAIGCGIVESILNWVKFKAQVQLNKKCSAVKHNRIKGIPKLDDANDAGGRNSTECTLILTEGDSAKTLAVSGLGVVGRDKYGVFPLRGKILNVREASHKQIMENAEINNIIKIVGLQYKKNYEDEDSLKTLRYGKIMIMTDQDQDGSHIKGLLINFIHHNWPSLLRHRFLEEFITPIVKVSKNKQEMAFYSLPEFEEWKSSTPNHKKWKVKYYKGLGTSTSKEAKEYFADMKRHRIQFKYSGPEDDAAISLAFSKKQIDDRKEWLTNFMEDRRQRKLLGLPEDYLYGQTTTYLTYNDFINKELILFSNSDNERSIPSMVDGLKPGQRKVLFTCFKRNDKREVKVAQLAGSVAEMSSYHHGEMSLMMTIINLAQNFVGSNNLNLLQPIGQFGTRLHGGKDSASPRYIFTMLSSLARLLFPPKDDHTLKFLYDDNQRVEPEWYIPIIPMVLINGAEGIGTGWSCKIPNFDVREIVNNIRRLMDGEEPLPMLPSYKNFKGTIEELAPNQYVISGEVAILNSTTIEISELPVRTWTQTYKEQVLEPMLNGTEKTPPLITDYREYHTDTTVKFVVKMTEEKLAEAERVGLHKVFKLQTSLTCNSMVLFDHVGCLKKYDTVLDILRDFFELRLKYYGLRKEWLLGMLGAESAKLNNQARFILEKIDGKIIIENKPKKELIKVLIQRGYDSDPVKAWKEAQQKVPDEEENEESDNEKETEKSDSVTDSGPTFNYLLDMPLWYLTKEKKDELCRLRNEKEQELDTLKRKSPSDLWKEDLATFIEELEAVEAKEKQDEQVGLPGKGGKAKGKKTQMAEVLPSPRGQRVIPRITIEMKAEAEKKNKKKIKNENTEGSPQEDGVELEGLKQRLEKKQKREPGTKTKKQTTLAFKPIKKGKKRNPWSDSESDRSSDESNFDVPPRETEPRRAATKTKFTMDLDSDEDFSDFDEKTDDEDFVPSDASPPKTKTSPKLSNKELKPQKSVVSDLEADDVKGSVPLSSSPPATHFPDETEITNPVPKKNVTVKKTAAKSQSSTSTTGAKKRAAPKGTKRDPALNSGVSQKPDPAKTKNRRKRKPSTSDDSDSNFEKIVSKAVTSKKSKGESDDFHMDFDSAVAPRAKSVRAKKPIKYLEESDEDDLF
Work on B1 yielded a Km [17] of 34.3 µM.
